Assay results from ChEMBL document CHEMBL4017514, “Discovery of Novel Macrocyclic Hedgehog Pathway Inhibitors Acting by Suppressing the Gli-Mediated Transcription” (J Med Chem, 2017).
Activity calls are given as the source filed them. The rule behind the calls is not given here.

Key:
[1] = Inhibition of hedgehog signaling pathway in mouse Light2 cells in Shh conditioned medium by Gli-luciferase reporter gene assay; assay type: cell-based; settings: Mus musculus
How it was run: (§1)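 Light II cells (NIH-3T3 stably transfected with Gli-responsive firefly luciferase and Renilla expression vector) stimulated with ShhN conditioned medium. This medium was collected from ShhN-transfected HEK293 cells kept in 0.1% FBS. Firefly luciferase normalized to Renilla. IC50 given as mean ± SD (nM) from three separate experiments.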

[2] = Inhibition of hedgehog signaling pathway in mouse C3H10T1/2 cells assessed as inhibition of hedgehog-induced cell differentiation after 48 hrs by luminescence assay; assay type: cell-based; settings: C3H 10T1/2, 48 h
Mus musculus [3] = species: Mus musculus; test: Inhibition of hedgehog signaling pathway in mouse Light2 cells in Shh conditioned medium at 1 uM by Gli-luciferase reporter gene assay relative to control; assay type: cell-based
Mus musculus [4] = species: Mus musculus; test: Inhibition of hedgehog signaling pathway in mouse Ptch+/- p53-/- medulloblastoma cells assessed as reduction in ptch1 mRNA expression at 5 uM by RT-qPCR analysis
How it was run: (§2)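 ptch+/−;p53−/− medulloblastoma cells kept in Neurobasal A/B-27 medium with EGF and bFGF, then treated. Gli1 and ptch1 mRNA measured by RT-qPCR. Data given as mean ± SD.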

Mus musculus [5] = species: Mus musculus; test: Inhibition of hedgehog signaling pathway in mouse Ptch+/- p53-/- medulloblastoma cells assessed as reduction in GLI1 mRNA expression at 5 uM by RT-qPCR analysis; how it was run: as §2
[6] = Antitumor activity against mouse Ptch+/- p53-/- medulloblastoma cells implanted in athymic nude mouse assessed as tumor growth inhibition at 25 mg/kg, ip bid for 15 consecutive days; assay type: functional; settings: Medulloblastoma cell, read-out: TGI
How it was run: (§3)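 Spontaneous ptch+/−;p53−/− intracranial medulloblastomas passaged subcutaneously in athymic nude mice, then 1 mm3 fragments implanted in the right flank. Dosing started at 100−150 mm3 tumor volume, n = 5. Drug given ip twice daily for 15 days as a suspension in 0.5% methylcellulose, 0.2% Tween-80. Caliper volume (length × width2/2) taken twice weekly. TGI calculated on the last day from growth versus vehicle.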

[7] = Antitumor activity against mouse Ptch+/- p53-/- medulloblastoma cells implanted in athymic nude mouse assessed as tumor growth inhibition at 50 mg/kg, ip bid for 15 consecutive days; assay type: functional; settings: Medulloblastoma cell, read-out: TGI; how it was run: as §3
KB = test: Cytotoxicity against human KB cells; assay type: cell-based
[8] = Inhibition of hedgehog signaling pathway in mouse Shh Light2 cells harboring Gli1 plasmid assessed as reduction in Gli1-mediated transcriptional activity by luciferase reporter gene assay; assay type: cell-based
[9] = Inhibition of hedgehog signaling pathway in mouse Light2 cells harboring Smo D473H mutant after 36 hrs by Gli luciferase activity; assay type: cell-based
How it was run: (§4)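 Light II cells (NIH-3T3 stably carrying Gli-responsive firefly luciferase and Renilla vector) transfected with wild-type, D473H or W535L Smo plasmid. Exposed to compound for 36 h, then dual luciferase assay with firefly/Renilla normalization. IC50 derived and given as mean ± SD.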

[10] = Inhibition of hedgehog signaling pathway in mouse Light2 cells harboring wild type Smo after 36 hrs by Gli luciferase activity; assay type: cell-based; how it was run: as §4
[11] = Inhibition of hedgehog signaling pathway in mouse Shh Light2 cells harboring Gli2 plasmid assessed as reduction in Gli2-mediated transcriptional activity by luciferase reporter gene assay; assay type: cell-based
[12] = Inhibition of hedgehog signaling pathway in mouse Light2 cells harboring Smo W535L mutant after 36 hrs by Gli luciferase activity; assay type: cell-based; how it was run: as §4
Mus musculus [13] = test: Toxicity in athymic nude mouse implanted with mouse Ptch+/- p53-/- medulloblastoma cells assessed as body weight loss at 25 to 50 mg/kg, ip bid for 15 consecutive days; assay type: organism-based; settings: in vivo
How it was run: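 Body weight of nude mice (n = 5) carrying medulloblastoma allografts was followed during 15 days of twice-daily ip dosing in 0.5% methylcellulose/0.2% Tween-80 suspension. Data given as mean ± SD.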

[14] = Inhibition of hedgehog signaling pathway in mouse Shh Light2 cells assessed as reduction in ShhN-induced GLI-mediated transcriptional activity by luciferase reporter gene assay; assay type: cell-based; how it was run: as §1

IC50 [1] [nM]	EC50 [2] [nM]	inhibition (Mus musculus [4])	inhibition (Mus musculus [5])	IC50 [8] [nM]	IC50 [9] [nM]	IC50 [10] [nM]	IC50 [11] [nM]	IC50 [12] [nM]	IC50 [14] [nM]	SMILES	inhibition (Mus musculus [3]) [%]	inhibition in vivo at 25 mg/kg [6] [%]	inhibition in vivo at 50 mg/kg [7] [%]	IC50 (KB) [nM]	Activity (Mus musculus [13])
383	60	inactive	inactive	–	–	–	–	–	–	C[C@H](CO)N1C[C@H](C)[C@H](CN(C)S(=O)(=O)c2ccc(Cl)cc2Cl)Oc2c(NC(=O)C3CC3)cccc2C1=O	67	–	–	–	–
23	–	–	–	29.9	37.5	35.7	24.9	39.8	23	COc1ccc(CN2C[C@@H]3CN(S(=O)(=O)c4ccc(Cl)cc4)CC[C@@H]3Oc3c(NC(=O)C4CC4)cccc3C2=O)cc1 (racemic)	–	57.5	73.4	> 20000	Non-Toxic
